From ChEMBL document CHEMBL4038273, “MAO enzymes inhibitory activity of new benzimidazole derivatives including hydrazone and propargyl side chains” (Eur J Med Chem, 2017) come the findings set out here.

The species entered for one data set is Homo sapiens. Briefly: Selectivity index, ratio of IC50 for recombinant human MAO-A expressed in baculovirus infected BTI insect cells to IC50 for recombinant human MAO-B expressed in baculovirus infected BTI insect cells. A digest of the protocol:
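Selectivity index calculated as IC50(MAO-A)/IC50(MAO-B), with both IC50 values from the fluorometric tyramine/HRP/Amplex Red inhibition assay.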

Data set [1] has as its target T1, Amine oxidase [flavin-containing] A (Homo sapiens, UniProt P21397).
T1 sequence (P21397 whole entry): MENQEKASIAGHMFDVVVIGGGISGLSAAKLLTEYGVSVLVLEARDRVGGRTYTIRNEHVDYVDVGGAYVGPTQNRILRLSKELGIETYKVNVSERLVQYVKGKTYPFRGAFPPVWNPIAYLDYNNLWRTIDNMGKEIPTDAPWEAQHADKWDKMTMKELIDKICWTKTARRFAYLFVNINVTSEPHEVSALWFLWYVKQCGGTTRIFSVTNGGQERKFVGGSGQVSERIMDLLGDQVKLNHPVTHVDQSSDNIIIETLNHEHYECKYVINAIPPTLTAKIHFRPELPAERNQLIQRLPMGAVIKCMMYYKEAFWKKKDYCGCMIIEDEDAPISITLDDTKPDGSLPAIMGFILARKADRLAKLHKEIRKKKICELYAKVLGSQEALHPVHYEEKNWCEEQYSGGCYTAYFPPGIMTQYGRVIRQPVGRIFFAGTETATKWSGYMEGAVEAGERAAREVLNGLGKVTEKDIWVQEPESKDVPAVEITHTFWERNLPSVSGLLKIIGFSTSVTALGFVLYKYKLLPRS
The data set is described as follows: Inhibition of recombinant human MAO-A expressed in baculovirus infected BTI insect cells using tyramine as substrate pretreated for 30 mins followed by substrate addition incubated for 30 mins measured at 5 mins interval by horse-radish peroxidase/amplex red-based fluorometric method. A digest of the protocol:
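Recombinant hMAO-A (0.5 U/mL stock) or hMAO-B (0.64 U/mL stock) in phosphate buffer, preincubated with inhibitor (solutions 10^-3 to 10^-9 M in 2% DMSO) for 30 min at 37°C. Background-subtracted against DMSO control; quadruplicate.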

Data set [2] concerns the target T1, Amine oxidase [flavin-containing] A. Briefly: Inhibition of recombinant human MAO-A expressed in baculovirus infected BTI insect cells at 10^-4 to 10^-3 uM using tyramine as substrate pretreated for 30 mins followed by substrate addition incubated for 30 mins measured at 5 mins interval by horse-radish peroxidase/amplex red-based fluorometric method relative to control. The settings on record: 0.5 h. A digest of the protocol: (§1)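 Recombinant hMAO-A (0.5 U/mL stock) or hMAO-B (0.64 U/mL stock) in phosphate buffer, preincubated with inhibitor (solutions 10^-3 to 10^-9 M in 2% DMSO) for 30 min at 37°C. Working solution (HRP, Amplex Red, tyramine) then added for 30 min at 37°C, with fluorescence (Ex/Em 535/587 nm) read every 5 min. Background-subtracted against DMSO control; quadruplicate.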

Data set [3] deals with T2, Amine oxidase [flavin-containing] B (Homo sapiens, UniProt P27338).
T2 sequence (P27338 whole entry): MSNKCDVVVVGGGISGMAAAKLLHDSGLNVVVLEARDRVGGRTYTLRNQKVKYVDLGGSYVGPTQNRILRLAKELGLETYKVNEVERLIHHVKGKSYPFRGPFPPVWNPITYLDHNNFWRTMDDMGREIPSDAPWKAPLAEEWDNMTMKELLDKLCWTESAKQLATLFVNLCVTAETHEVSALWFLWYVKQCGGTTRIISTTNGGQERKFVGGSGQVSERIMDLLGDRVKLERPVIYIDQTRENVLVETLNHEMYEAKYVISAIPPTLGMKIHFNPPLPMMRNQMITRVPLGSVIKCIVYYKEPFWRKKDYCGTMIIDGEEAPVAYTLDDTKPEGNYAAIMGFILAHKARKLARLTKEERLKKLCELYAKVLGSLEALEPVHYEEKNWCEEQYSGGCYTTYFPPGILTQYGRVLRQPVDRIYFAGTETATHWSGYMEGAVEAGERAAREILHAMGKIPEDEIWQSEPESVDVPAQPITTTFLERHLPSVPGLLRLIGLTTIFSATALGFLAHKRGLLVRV
Briefly: Inhibition of recombinant human MAO-B expressed in baculovirus infected BTI insect cells using tyramine as substrate pretreated for 30 mins followed by substrate addition incubated for 30 mins measured at 5 mins interval by horse-radish peroxidase/amplex red-based fluorometric method. The data set is classed as cell-based.

The target of data set [4] is T2, Amine oxidase [flavin-containing] B. Briefly: Inhibition of recombinant human MAO-B expressed in baculovirus infected BTI insect cells at 10^-4 to 10^-3 uM using tyramine as substrate pretreated for 30 mins followed by substrate addition incubated for 30 mins measured at 5 mins interval by horse-radish peroxidase/amplex red-based fluorometric method. The settings on record: 0.5 h. A digest of the protocol:
as §1

Where only a bound is given, the exact number is not on record here.

For the compound `C#CCn1c(-c2ccc(C(=O)N/N=C/c3cccc(OC)c3)cc2)nc2ccccc21`, the Ratio IC50 in the data set listed under Homo sapiens was more than 7.93. The IC50 in data set [1] is not below 100 µM; in data set [3], 12.6 µM. For the same compound, in data set [2], the “inhibition (INH)” value was less than 50%.

For `C#CCn1c(-c2ccc(C(=O)N/N=C/c3ccccc3OC)cc2)nc2ccccc21`, the IC50 in data set [1] and in data set [3] was not below 1000 µM in each case. The “inhibition (INH)” value in data set [2] and in data set [4] was “Not Active” throughout.

Consider `C#CCn1c(-c2ccc(C(=O)N/N=C/c3cccs3)cc2)nc2ccccc21`, for which the IC50 in data set [1] is not below 1000 µM; in data set [3], not below 100 µM. Also, the “inhibition (INH)” value in data set [2] and in data set [4] was “Not Active” throughout.

For the compound `C#CCn1c(-c2ccc(C(=O)N/N=C/c3cc(O)cc(O)c3)cc2)nc2ccccc21`, the Ratio IC50 in the data set filed under Homo sapiens was 1.9. In addition, the IC50 in data set [1] came out at 19.6 µM; in data set [3] it was 10.3 µM.

`C#CCn1c(-c2ccc(C(=O)N/N=C/c3cccn3C)cc2)nc2ccccc21`: in the data set listed under Homo sapiens, the Ratio IC50 is more than 8.22. Moreover, the IC50 was not below 100 µM in data set [1] and 12.2 µM in data set [3]. Besides, the “inhibition (INH)” value in data set [2] was less than 50%.

For the compound `C#CCn1c(-c2ccc(C(=O)N/N=C/c3cccc(OC)c3OC)cc2)nc2ccccc21`, the Ratio IC50 in the data set filed under Homo sapiens worked out at 2.89. For the same compound, the results for the IC50 in data set [1] and in data set [3] were 53.5 µM and 18.5 µM, respectively.

Take `C#CCn1c(-c2ccc(C(=O)N/N=C/c3ccc([N+](=O)[O-])s3)cc2)nc2ccccc21`: the Ratio IC50 in the data set filed under Homo sapiens stood at 30.7. For the same compound, the figures for the IC50 in data set [1] and in data set [3] were 27.1 µM and 0.881 µM, respectively.

In the case of `C#CCn1c(-c2ccc(C(=O)N/N=C/c3ccc(OC)cc3)cc2)nc2ccccc21`, in the data set listed under Homo sapiens, the Ratio IC50 is 22.3. The results for the IC50 in data set [1] and in data set [3] were 43.3 µM and 1.94 µM, respectively.

As for `C#CCn1c(-c2ccc(C(=O)N/N=C/c3cccc(O)c3)cc2)nc2ccccc21`, the IC50 in data set [1] and in data set [3] was not below 1000 µM each time. For the same compound, the “inhibition (INH)” value in data set [2] and in data set [4] was “Not Active” in each case.

On to `C#CCn1c(-c2ccc(C(=O)N/N=C/c3ccc(Cl)cc3)cc2)nc2ccccc21`, for which the Ratio IC50 in the data set listed under Homo sapiens is more than 9.85. Further, the IC50 in data set [1] was not below 100 µM; in data set [3] it was 10.2 µM. The “inhibition (INH)” value in data set [2] is reported as less than 50%.

On to `C#CCn1c(-c2ccc(C(=O)N/N=C/c3ccc[nH]3)cc2)nc2ccccc21`, for which the IC50 in data set [1] and in data set [3] was not below 1000 µM throughout. The “inhibition (INH)” value in data set [2] and in data set [4] was “Not Active” each time.

As for `C#CCn1c(-c2ccc(C(=O)N/N=C/c3cc(OC)cc(OC)c3)cc2)nc2ccccc21`, the Ratio IC50 in the data set filed under Homo sapiens was more than 3.96. For the same compound, the figures for the IC50 in data set [1] and in data set [3] were not below 100 µM and 25.2 µM, respectively. For the same compound, the “inhibition (INH)” value in data set [2] is less than 50%.

`C#CCn1c(-c2ccc(C(=O)N/N=C/c3ccc(O)cc3)cc2)nc2ccccc21`: the Ratio IC50 in the data set listed under Homo sapiens is 1.43. Further, the IC50 was found to be 2.82 µM in data set [1] and 1.97 µM in data set [3].
